Active and inactive are the calls of the source. The calls are words filed in the database; no cut-off is given here.
Key:
Staphylococcus aureus [1] = assay: Antibacterial activity against methicillin-resistant Staphylococcus aureus 33829 infected in in vitro pharmacokinetic model assessed as time required to 99.9% killing at 1500 mg, iv every 8 hrs using 10^6 CFU/ml inoculum; type: functional
Summary of the method: (§1)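 Single-compartment dilutional in vitro PK model, 10% Mueller-Hinton broth, 37°C, stirred, dilution 132 ml/h. […] Inoculum 10^6 CFU/ml (added 45 min pre-dose) or 10^8 CFU/ml (run overnight). Viable counts by spiral plating, beta-lactamase neutralization, detection limit 10^2 CFU/ml. At least triplicate.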

Staphylococcus aureus [2] = assay: Antibacterial activity against methicillin-sensitive Staphylococcus aureus 5956 infected in in vitro pharmacokinetic model assessed as time required to 99% killing at 1500 mg, iv every 8 hrs using 10^6 CFU/ml inoculum; type: functional
Staphylococcus aureus [3] = assay: AUBKC (0 to 24 hrs) in methicillin-resistant Staphylococcus aureus 33820 infected in in vitro pharmacokinetic model at 750 mg, iv every 8 hrs using 10^6 CFU/ml inoculum; type: functional
Summary of the method: (§2)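 Single-compartment dilutional in vitro PK model at 37°C in 10% Mueller-Hinton broth, stirred, flow 132 ml/h. […] Inoculum 10^6 CFU/ml added 45 min before dosing, or 10^8 CFU/ml run overnight. Viable counts with β-lactamase neutralisation. AUBKC by log-linear trapezoidal rule, at least triplicate.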

Staphylococcus aureus [4] = assay: AUBKC (0 to 48 hrs) in methicillin-resistant Staphylococcus aureus 33921 infected in in vitro pharmacokinetic model at 1500 mg, iv every 8 hrs using 10^6 CFU/ml inoculum; type: functional; summary of the method: as §2
Staphylococcus aureus [5] = assay: Antibacterial activity against methicillin-resistant Staphylococcus aureus 33815 infected in in vitro pharmacokinetic model assessed as reduction in viable count at 750 mg, iv every 8 hrs measured after 12 hrs using 10^8 CFU/ml inoculum; type: functional
Summary of the method: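 PK model at 37°C in 10% MHB. […] A 0.5 McFarland suspension (1 ml) was added and the model run overnight to reach 10^8 CFU/ml before dosing. Counts were spiral-plated on nutrient agar with β-lactamase. Change in log CFU/ml was measured from time 0; at least triplicate.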

Staphylococcus aureus [6] = assay: Antibacterial activity against methicillin-resistant Staphylococcus aureus 33922 infected in in vitro pharmacokinetic model assessed as time required to 99.9% killing at 750 mg, iv every 8 hrs using 10^8 CFU/ml inoculum; type: functional
Staphylococcus aureus [7] = assay: Antibacterial activity against methicillin-resistant Staphylococcus aureus 33815 infected in in vitro pharmacokinetic model assessed as time required to 99.9% killing at 750 mg, iv every 8 hrs using 10^8 CFU/ml inoculum; type: functional
Summary of the method: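 T99 and T99.9 were taken as the times for the count to fall 99% or 99.9% from time 0, using serial viable counts over 48 h. Inoculum was 10^8 CFU/ml, grown overnight in the model before dosing.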

Staphylococcus aureus [8] = assay: AUBKC (0 to 24 hrs) in methicillin-resistant Staphylococcus aureus 33815 infected in in vitro pharmacokinetic model at 750 mg, iv every 8 hrs using 10^8 CFU/ml inoculum; type: functional; summary of the method: as §2
Staphylococcus aureus [9] = assay: Antibacterial activity against methicillin-resistant Staphylococcus aureus 33921 assessed as viable count at 2 times of MIC after 24 hrs using 10^6 CFU/ml inoculum; type: functional, organism-based
Staphylococcus aureus [10] = assay: Antibacterial activity against methicillin-resistant Staphylococcus aureus 33827 assessed as viable count at 2 times of MIC after 24 hrs using 10^6 CFU/ml inoculum; type: functional, organism-based
Staphylococcus aureus [11] = assay: T>MIC in methicillin-resistant Staphylococcus aureus 33820 infected in vitro pharmacokinetic model at 750 mg, iv every 8 hrs; type: functional
Staphylococcus aureus [12] = assay: T>MIC in methicillin-resistant Staphylococcus aureus 33820 infected in vitro pharmacokinetic model at 1500 mg, iv every 8 hrs; type: functional
Staphylococcus aureus [13] = assay: Antibacterial activity against methicillin-resistant Staphylococcus aureus 33921 in in vitro pharmacokinetic model assessed as viable count at 4 times of MIC; type: functional
Summary of the method: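 Preexposure population analysis: time-zero model samples plated on nutrient agar without drug and with drug at multiples of the 10% broth MIC. Growth reported as log CFU/ml, detection limit 2 log10.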

Staphylococcus aureus [14] = assay: Antibacterial activity against methicillin-resistant Staphylococcus aureus 33922 in in vitro pharmacokinetic model assessed as viable count at 4 times of MIC; type: functional
Staphylococcus aureus [15] = assay: Antibacterial activity against methicillin-resistant Staphylococcus aureus 33827 assessed as viable count at 4 times of MIC after 24 hrs using 10^6 CFU/ml inoculum; type: functional, organism-based
Staphylococcus aureus [16] = assay: Antibacterial activity against methicillin-sensitive Staphylococcus aureus 5956 assessed as viable count at 4 times of MIC after 48 hrs using 10^6 CFU/ml inoculum; type: functional, organism-based
Staphylococcus aureus [17] = assay: T>MIC for 2-log drop in count in methicillin-sensitive Staphylococcus aureus 5956 in in vitro pharmacokinetic model after 24 hrs using 10^6 CFU/ml inoculum; type: functional
Staphylococcus aureus [18] = assay: T>MIC for 4-log drop in count in methicillin-sensitive Staphylococcus aureus 5956 in in vitro pharmacokinetic model after 24 hrs using 10^6 CFU/ml inoculum; type: functional
Summary of the method: (§3)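 Dose-ranging: 7–13 simulated regimens per strain giving T>MIC of 0–100% (MIC from 10% MHB), at 106 or 10^8 CFU/ml as stated.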

Staphylococcus aureus [19] = assay: T>MIC for 2-log drop in count in methicillin-sensitive Staphylococcus aureus 5956 in in vitro pharmacokinetic model after 24 hrs using 10^8 CFU/ml inoculum; type: functional; summary of the method: as §3
Staphylococcus aureus [20] = assay: Antibacterial activity against methicillin-resistant Staphylococcus aureus 33815 infected in in vitro pharmacokinetic model assessed as reduction in viable count at 1500 mg, iv every 8 hrs measured after 12 hrs using 10^6 CFU/ml inoculum; type: functional
Summary of the method: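 Log change in viable count from time zero to 12 h, β-lactamase-neutralised spiral plating, detection limit 10^2 CFU/ml, at least triplicate.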

Staphylococcus aureus [21] = assay: Antibacterial activity against methicillin-resistant Staphylococcus aureus 33921 infected in in vitro pharmacokinetic model assessed as reduction in viable count at 1500 mg, iv every 8 hrs measured after 24 hrs using 10^6 CFU/ml inoculum; type: functional; summary of the method: as §1
Staphylococcus aureus [22] = assay: Antibacterial activity against methicillin-resistant Staphylococcus aureus 33827 infected in in vitro pharmacokinetic model assessed as reduction in viable count at 1500 mg, iv every 8 hrs measured after 24 hrs using 10^6 CFU/ml inoculum; type: functional; summary of the method: as §1
Staphylococcus aureus [23] = assay: Antibacterial activity against methicillin-resistant Staphylococcus aureus 33829 infected in in vitro pharmacokinetic model assessed as reduction in viable count at 1500 mg, iv every 8 hrs measured after 24 hrs using 10^6 CFU/ml inoculum; type: functional; summary of the method: as §1
Staphylococcus aureus [24] = assay: Antibacterial activity against methicillin-resistant Staphylococcus aureus 33820 infected in in vitro pharmacokinetic model assessed as reduction in viable count at 1500 mg, iv every 8 hrs measured after 24 hrs using 10^6 CFU/ml inoculum; type: functional
Summary of the method: (§4)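 Single-compartment dilutional in vitro PK model, 37°C, stirred, in 10% Mueller-Hinton broth. […] Inoculum 10^6 CFU/ml from a 24-h plate culture was added 45 min before dosing. Viable counts by spiral plating on nutrient agar with β-lactamase neutralization. Log change was taken from time 0; detection limit 10^2 CFU/ml; at least triplicate.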

Staphylococcus aureus [25] = assay: Antibacterial activity against methicillin-resistant Staphylococcus aureus 33815 infected in in vitro pharmacokinetic model assessed as reduction in viable count at 1500 mg, iv every 8 hrs measured after 36 hrs using 10^6 CFU/ml inoculum; type: functional; summary of the method: as §4

Work on `C[C@@H](O)[C@H]1C(=O)N2C(C(=O)O)=C(S[C@H]3C[C@@H](C(=O)N4CC[C@H](NC(=O)CNC(=N)N)C4)N(C)C3)[C@H](C)[C@H]12` [TOMOPENEM] yielded a Time (Staphylococcus aureus [1]) of 12 h, a Time (Staphylococcus aureus [2]) of 5 h and an AUBC (Staphylococcus aureus [3]) of 28.6 log10CFU/ml.hr. It also gave an AUBC (Staphylococcus aureus [4]) of 38.1 log10CFU/ml.hr, a log10CFU/ml (Staphylococcus aureus [5]) of 1.7 and a Time (Staphylococcus aureus [6]) of 12 h. The Time (Staphylococcus aureus [7]) was 24 h, the AUBC (Staphylococcus aureus [8]) was 100 log10CFU/ml.hr and the Activity (Staphylococcus aureus [9]) was “inactive”. The Activity (Staphylococcus aureus [10]) was “inactive”, the “fT>MIC” value (Staphylococcus aureus [11]) was 73% and the “fT>MIC” value (Staphylococcus aureus [12]) was 98%. For the same molecule, the log10CFU/ml (Staphylococcus aureus [13]) was under 2, the log10CFU/ml (Staphylococcus aureus [14]) was 6 and the Activity (Staphylococcus aureus [15]) was “inactive”. The Activity (Staphylococcus aureus [16]) was “inactive”, the “fT>MIC” value (Staphylococcus aureus [17]) was 8.7% and the “fT>MIC” value (Staphylococcus aureus [18]) was 12.8%. For the same molecule, the “fT>MIC” value (Staphylococcus aureus [19]) was 7.4%, the log10CFU/ml (Staphylococcus aureus [20]) was 4.2 and the log10CFU/ml (Staphylococcus aureus [21]) was 4.2. It also gave a log10CFU/ml (Staphylococcus aureus [22]) of 4, a log10CFU/ml (Staphylococcus aureus [23]) of 4.2 and a log10CFU/ml (Staphylococcus aureus [24]) of 4.2. It also gave a log10CFU/ml (Staphylococcus aureus [25]) of 4.2.

From ChEMBL document CHEMBL1255300, “Pharmacodynamics of the antibacterial effect and emergence of resistance to tomopenem, formerly RO4908463/CS-023, in an in vitro pharmacokinetic model of Staphylococcus aureus infection” (Antimicrob Agents Chemother, 2008)
